Laboratory results reported in paper PMC2688716 (European neuropsychopharmacology : the journal of the …, 2008).
pKi: −log10 of the molar value. Where a name gives a salt, the structure may show the parent alone.

How the values were obtained:
Serotonin transporter = Serotonin transporter (Rattus norvegicus, UniProt P31652); assay: Radioligand binding, serotonin transporter; settings: 0.2 nM [3H]paroxetine; nonspecific 1.5 μM imipramine; rat brainstem; 90 min at 25° C; in-house; >10,000 = less than 30% displacement
Melatonin receptor = assay: Radioligand binding, melatonin receptors; settings: 70 pM [125I]2-Iodomelatonin; nonspecific 0.1 μM 2-iodomelatonin; chicken brain; by NOVASCREEN; >10,000 = less than 30% displacement
Method in brief: (§1)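 Run by a contract screening service. Binding was measured in tissue homogenates. Ki was calculated with the Cheng-Prusoff equation from separately determined Kd values and reported as mean ± SEM of replicate assays.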

[1] = molecular target: Muscarinic, central receptor; assay: Radioligand binding, muscarinic central; settings: 0.15 nM [3H]QNB; nonspecific 0.1 μM atropine; rat cerebral cortex; by NOVASCREEN; >10,000 = less than 30% displacement
[2] = molecular target: Muscarinic, peripheral receptor; assay: Radioligand binding, muscarinic peripheral; settings: 0.3 nM [3H]QNB; nonspecific 0.1 μM atropine; guinea pig bladder; by NOVASCREEN; >10,000 = less than 30% displacement
[3] = molecular target: Calcium, type N ion channel (Rattus norvegicus, UniProt Q02294); assay: Radioligand binding, calcium channel type N; settings: 0.01 nM [125I]ω-conotoxin GVIA; nonspecific 0.1 μM ω-conotoxin GVIA; rat cerebral cortex; by NOVASCREEN; >10,000 = less than 30% displacement
[4] = molecular target: Potassium, ATP-sensitive ion channel; assay: Radioligand binding, ATP-sensitive potassium channel; settings: 0.2 nM [3H]glibenclamide; nonspecific 0.1 μM glibenclamide; rat cerebral cortex; by NOVASCREEN; >10,000 = less than 30% displacement
Method in brief: as §1

male, Swiss Webster mice [5] = assay: Locomotor activity measurements; format: in vivo, mouse; settings: i.p.
male, Swiss Webster mice [6] = assay: Dopamine assay, striatum; format: in vivo, mouse; settings: AC927 10 mg/kg pretreatment + methamphetamine 5 mg/kg; Tukey q=5.58, P < 0.01
male, Swiss Webster mice [7] = assay: Dopamine assay, cerebellum; format: in vivo, mouse; settings: AC927 10 mg/kg pretreatment + methamphetamine 5 mg/kg; Tukey q=4.55, P < 0.05
male, Swiss Webster mice [8] = assay: Core body temperature measurements; format: in vivo, mouse; settings: AC927 5–20 mg/kg, i.p., 4 times at 2 h intervals; measured 1 h after each injection
[9] = ref Matsumoto and Mack, 2001; Matsumoto et al., 2002, 2003; cited from earlier work
tumor cells = settings: through a σ receptor-mediated mechanism; ref Crawford et al., 2002; cited from earlier work
male, Swiss Webster mice [10] = assay: Dopamine transporter; settings: 4 times at 2 h intervals
NG108-15 cells = assay: Cytotoxicity; format: cell-based; settings: methamphetamine 10–300 μM; 24 h and 48 h; 37° C; P < 0.0001

Sequence of Calcium, type N ion channel (P54287 whole entry): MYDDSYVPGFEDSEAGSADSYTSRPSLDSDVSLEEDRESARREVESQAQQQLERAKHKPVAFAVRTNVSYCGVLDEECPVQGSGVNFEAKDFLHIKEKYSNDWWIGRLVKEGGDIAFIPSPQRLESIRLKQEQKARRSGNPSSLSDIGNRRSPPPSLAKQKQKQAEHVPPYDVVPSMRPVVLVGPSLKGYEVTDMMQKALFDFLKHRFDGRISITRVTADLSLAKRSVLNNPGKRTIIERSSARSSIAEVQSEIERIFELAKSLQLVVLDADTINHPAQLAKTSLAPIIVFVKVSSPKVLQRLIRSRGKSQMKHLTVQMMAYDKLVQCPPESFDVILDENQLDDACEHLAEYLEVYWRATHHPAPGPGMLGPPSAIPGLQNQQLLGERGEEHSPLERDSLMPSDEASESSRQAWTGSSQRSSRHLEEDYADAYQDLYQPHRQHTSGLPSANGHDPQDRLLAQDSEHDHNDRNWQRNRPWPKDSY
Sequence of Calcium, type N ion channel (P54290 945-1091, further chain): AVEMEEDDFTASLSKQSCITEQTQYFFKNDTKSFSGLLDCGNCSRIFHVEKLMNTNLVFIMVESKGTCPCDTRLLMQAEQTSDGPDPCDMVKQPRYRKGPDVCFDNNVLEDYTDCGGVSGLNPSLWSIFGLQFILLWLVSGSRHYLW
Sequence of Calcium, type N ion channel (Q02294 whole entry): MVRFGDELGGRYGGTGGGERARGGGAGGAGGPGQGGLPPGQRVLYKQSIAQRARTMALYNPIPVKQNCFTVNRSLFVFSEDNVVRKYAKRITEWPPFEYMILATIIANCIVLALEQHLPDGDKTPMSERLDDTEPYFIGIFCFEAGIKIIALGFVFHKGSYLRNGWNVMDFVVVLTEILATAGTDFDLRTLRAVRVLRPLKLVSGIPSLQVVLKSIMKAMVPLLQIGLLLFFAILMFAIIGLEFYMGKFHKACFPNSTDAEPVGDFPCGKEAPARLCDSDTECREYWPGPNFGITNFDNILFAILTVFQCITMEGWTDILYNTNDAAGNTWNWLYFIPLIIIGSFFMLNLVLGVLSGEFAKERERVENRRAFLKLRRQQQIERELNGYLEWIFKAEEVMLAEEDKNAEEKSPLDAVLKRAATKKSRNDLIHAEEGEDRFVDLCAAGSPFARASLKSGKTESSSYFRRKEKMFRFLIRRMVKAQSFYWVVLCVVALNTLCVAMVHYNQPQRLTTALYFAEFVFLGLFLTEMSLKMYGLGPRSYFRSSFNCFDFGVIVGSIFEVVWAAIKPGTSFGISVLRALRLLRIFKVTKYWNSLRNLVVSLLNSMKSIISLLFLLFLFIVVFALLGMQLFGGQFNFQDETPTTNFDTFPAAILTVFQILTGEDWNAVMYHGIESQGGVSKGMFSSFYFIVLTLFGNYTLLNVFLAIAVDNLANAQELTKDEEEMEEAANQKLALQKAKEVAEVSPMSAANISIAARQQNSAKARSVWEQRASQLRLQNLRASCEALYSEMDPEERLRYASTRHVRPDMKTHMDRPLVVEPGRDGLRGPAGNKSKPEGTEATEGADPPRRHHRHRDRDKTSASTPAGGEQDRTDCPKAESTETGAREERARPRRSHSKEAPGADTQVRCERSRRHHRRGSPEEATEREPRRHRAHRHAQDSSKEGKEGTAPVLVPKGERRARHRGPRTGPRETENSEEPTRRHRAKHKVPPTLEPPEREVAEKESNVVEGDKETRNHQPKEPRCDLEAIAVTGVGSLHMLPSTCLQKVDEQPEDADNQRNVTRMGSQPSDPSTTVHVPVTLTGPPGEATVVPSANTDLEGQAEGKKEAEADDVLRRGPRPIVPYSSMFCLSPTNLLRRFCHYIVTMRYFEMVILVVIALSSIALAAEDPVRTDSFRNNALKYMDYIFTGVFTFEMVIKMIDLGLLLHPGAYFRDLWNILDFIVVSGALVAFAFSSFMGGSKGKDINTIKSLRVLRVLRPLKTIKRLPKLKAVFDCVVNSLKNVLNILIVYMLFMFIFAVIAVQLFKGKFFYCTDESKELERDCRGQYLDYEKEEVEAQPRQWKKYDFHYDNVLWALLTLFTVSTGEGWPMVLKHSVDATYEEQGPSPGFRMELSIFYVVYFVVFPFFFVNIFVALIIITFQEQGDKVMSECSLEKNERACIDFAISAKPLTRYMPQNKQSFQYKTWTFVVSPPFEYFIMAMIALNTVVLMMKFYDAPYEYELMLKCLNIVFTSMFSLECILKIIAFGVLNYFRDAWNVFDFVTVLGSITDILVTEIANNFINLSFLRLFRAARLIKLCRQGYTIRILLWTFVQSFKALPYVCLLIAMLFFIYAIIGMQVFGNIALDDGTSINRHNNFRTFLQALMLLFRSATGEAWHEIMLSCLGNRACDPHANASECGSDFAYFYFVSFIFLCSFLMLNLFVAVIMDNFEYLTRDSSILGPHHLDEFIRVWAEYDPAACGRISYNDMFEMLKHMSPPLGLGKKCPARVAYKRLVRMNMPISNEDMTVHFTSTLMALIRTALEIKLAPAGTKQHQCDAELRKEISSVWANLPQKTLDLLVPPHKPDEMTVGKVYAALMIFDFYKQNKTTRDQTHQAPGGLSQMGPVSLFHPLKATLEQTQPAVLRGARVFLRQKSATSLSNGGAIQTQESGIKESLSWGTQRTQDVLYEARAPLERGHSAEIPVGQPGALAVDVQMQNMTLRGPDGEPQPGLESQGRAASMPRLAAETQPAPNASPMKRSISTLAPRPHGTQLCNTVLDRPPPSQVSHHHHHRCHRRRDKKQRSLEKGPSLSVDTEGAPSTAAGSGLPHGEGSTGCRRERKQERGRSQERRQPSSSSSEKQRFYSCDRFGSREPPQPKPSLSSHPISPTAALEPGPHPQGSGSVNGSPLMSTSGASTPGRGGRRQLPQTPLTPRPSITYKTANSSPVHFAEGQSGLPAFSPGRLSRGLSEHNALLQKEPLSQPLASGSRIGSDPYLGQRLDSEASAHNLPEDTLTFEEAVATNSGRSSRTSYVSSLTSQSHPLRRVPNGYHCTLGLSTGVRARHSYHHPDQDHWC
Sequence of Calcium, type N ion channel (P54290 25-944, further chain): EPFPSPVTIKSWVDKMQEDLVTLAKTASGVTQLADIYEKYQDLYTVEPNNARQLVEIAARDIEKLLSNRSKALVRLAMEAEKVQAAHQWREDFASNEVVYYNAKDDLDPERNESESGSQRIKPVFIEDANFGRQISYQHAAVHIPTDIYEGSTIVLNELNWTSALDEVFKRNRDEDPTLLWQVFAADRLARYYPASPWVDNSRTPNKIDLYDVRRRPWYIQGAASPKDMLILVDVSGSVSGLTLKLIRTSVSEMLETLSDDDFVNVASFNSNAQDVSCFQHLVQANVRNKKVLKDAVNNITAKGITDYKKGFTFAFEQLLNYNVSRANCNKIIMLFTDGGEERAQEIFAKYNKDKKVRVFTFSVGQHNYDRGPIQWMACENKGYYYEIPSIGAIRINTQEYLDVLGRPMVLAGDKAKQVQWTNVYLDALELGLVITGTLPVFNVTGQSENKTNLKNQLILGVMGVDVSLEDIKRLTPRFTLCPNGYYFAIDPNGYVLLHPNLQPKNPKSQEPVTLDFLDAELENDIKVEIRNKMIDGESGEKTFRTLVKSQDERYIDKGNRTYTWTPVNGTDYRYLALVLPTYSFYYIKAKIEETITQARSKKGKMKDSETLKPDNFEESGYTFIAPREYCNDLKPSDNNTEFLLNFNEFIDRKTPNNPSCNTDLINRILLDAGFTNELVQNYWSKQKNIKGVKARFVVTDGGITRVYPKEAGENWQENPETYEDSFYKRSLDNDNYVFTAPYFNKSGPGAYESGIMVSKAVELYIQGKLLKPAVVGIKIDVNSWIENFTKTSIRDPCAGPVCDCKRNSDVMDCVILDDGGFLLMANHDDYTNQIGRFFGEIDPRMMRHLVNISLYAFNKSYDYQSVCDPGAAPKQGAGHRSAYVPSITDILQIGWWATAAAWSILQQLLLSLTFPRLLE
Sequence of Serotonin transporter (P31652 whole entry): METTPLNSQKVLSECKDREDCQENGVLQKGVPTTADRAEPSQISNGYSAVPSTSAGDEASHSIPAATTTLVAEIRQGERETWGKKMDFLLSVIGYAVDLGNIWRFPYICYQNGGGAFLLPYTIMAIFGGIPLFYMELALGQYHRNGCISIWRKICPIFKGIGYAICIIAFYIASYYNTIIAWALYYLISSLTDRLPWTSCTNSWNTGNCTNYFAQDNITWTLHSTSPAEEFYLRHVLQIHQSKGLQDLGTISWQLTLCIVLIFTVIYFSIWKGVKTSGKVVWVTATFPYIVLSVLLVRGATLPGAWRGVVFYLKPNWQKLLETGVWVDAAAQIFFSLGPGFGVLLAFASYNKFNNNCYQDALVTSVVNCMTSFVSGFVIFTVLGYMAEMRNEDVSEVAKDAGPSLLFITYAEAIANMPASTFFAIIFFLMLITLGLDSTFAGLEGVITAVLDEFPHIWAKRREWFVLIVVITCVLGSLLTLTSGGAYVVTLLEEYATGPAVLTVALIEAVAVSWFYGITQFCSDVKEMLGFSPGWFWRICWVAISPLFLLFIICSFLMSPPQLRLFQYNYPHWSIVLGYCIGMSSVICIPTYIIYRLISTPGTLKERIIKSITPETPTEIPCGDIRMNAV

Compound | pKi (Serotonin transporter) | pKi (Melatonin receptor) | pKi [1] | pKi [2] | pKi [3] | pKi [4] | Locomotor activity, dose response of AC927 alone (male, Swiss Webster mice [5]; AC927 0–20 mg/kg, activity quantified for 30 min, F(2,23)=7.45, P < 0.005) | Locomotor activity vs. saline control (male, Swiss Webster mice [5]; AC927 alone 10 mg/kg, q=1.09, n.s.) | Locomotor activity vs. saline control (male, Swiss Webster mice [5]; AC927 alone 20 mg/kg, q=3.80, P < 0.01) | Methamphetamine-induced striatal dopamine depletion, AC927 10 mg/kg (male, Swiss Webster mice [6]) | Methamphetamine-induced cerebellar dopamine depletion, AC927 10 mg/kg (male, Swiss Webster mice [7]) | Core body temperature, AC927 alone (male, Swiss Webster mice [8]) | Acute locomotor stimulant effects of cocaine [9] | Apoptosis in tumor cells (tumor cells) | DAT immunoreactivity in striatum, AC927 alone (male, Swiss Webster mice [10]; AC927 10 mg/kg, i.p. + saline, q=3.56, n.s.) | Locomotor activity, dose response of methamphetamine (male, Swiss Webster mice [5]; methamphetamine 0–1 mg/kg, activity quantified for 30 min, F(3,34)=5.93, P < 0.005) | Locomotor activity vs. saline control (male, Swiss Webster mice [5]; methamphetamine 1 mg/kg, Dunnett q=3.61, P < 0.01) | Cytotoxicity (cell morphology score), methamphetamine (NG108-15 cells) | DAT immunoreactivity in striatum, methamphetamine (male, Swiss Webster mice [10]; methamphetamine 5 mg/kg, i.p., one week later, q=14.26, P < 0.001)
O=C(O)C(=O)O.c1ccc(CCN2CCCCC2)cc1 [AC927, N-phenethylpiperidine oxalate] | < 5.00 | < 5.00 | < 5.00 | < 5.00 | < 5.00 | < 5.00 | dose dependently decreased locomotor activity | did not differ significantly from the saline control | differed significantly from the saline control | significantly attenuated | significantly attenuated | did not significantly change core body temperature | significantly attenuate the acute locomotor stimulant effects of cocaine | attenuate apoptosis in tumor cells | no significant effects on DAT expression |  |  |  | 
CN[C@@H](C)Cc1ccccc1 [Methamphetamine, Methamphetamine hydrochloride, reference compound] |  |  |  |  |  |  |  |  |  |  |  |  |  |  |  | progressive increase in locomotor activity | differed significantly from the saline control | concentration dependent increase in neurotoxicity | significant reduction in DAT immunoreactivity
